The results in this text go back to PMC7906539 (Medicinal chemistry research : an international journal for …, 2020).

Structures are written as SMILES.

In data set [1] the target is His-mHtt and GST-CaM (CaM–mHtt interaction) (Homo sapiens, UniProt P0DP23+P42858). The data set is described as follows: CaM/mHtt AlphaScreen binding assay. The settings on record: for IC50: read-out: AlphaScreen CaM–mHtt, IC50, triplicate. The gist of the method: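 His-mHtt (10 nM) preincubated 30 min with test compound, then GST-CaM (10 nM) added for 60 min at room temperature. Ni-chelate acceptor (10 μg/mL) and glutathione donor beads (15 μg/mL) are added for 2 h, then Alpha counts are read. Final 300–0.002 μM, triplicate; % inhibition normalized to DMSO controls.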
On the technique in general: Alpha assays give light when donor and acceptor beads are brought close together.

The subject of the next data set is SH-SY5Y cells. The data set is described as follows: Cytotoxicity assay. The data set is classed as cell-based. The note with it: for Cytotoxicity (SH-SY5Y cells, 24 h): 24 h incubation, CellTiter-Glo; for Cytotoxicity (SH-SY5Y cells, 24 h) / Cytotoxicity as stated in text: SH-SY5Y cells; for Cytotoxicity as stated in text: approximate value for both enantiomers. The gist of the method:
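SH-SY5Y cells seeded at 6000/well in 1:1 EMEM/F12 with 10% FBS. Exposure 24 h at 37 °C, then CellTiter-Glo luminescence read. Percent cytotoxicity normalized to DMSO controls.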
Background: In ATP-based viability assays light output follows the ATP content of the culture.

Data set [2] addresses death-associate protein kinase 1 (DAPK1) (Homo sapiens, UniProt P53355). In words: CaM-dependent kinase assay. Format: biochemical. The note with it: single concentration of 100 μM, in the presence of CaM. The gist of the method: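 Recombinant DAPK1 (25 ng), run with ADP-Glo at 5 μM ATP with native swine myelin basic protein as substrate, in the presence of CaM. Test compound is added at a single 100 μM (DMSO) and reacted 60 min at room temperature. Luminescence is read, and activity is expressed as percent of the no-compound reaction. Three experiments, ≥2 replicates each; mean ± SEM.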

Data set [3] concerns calcium/CaM-dependent kinase 2γ (CaMK2γ). In words: CaM-dependent kinase assay. Format: biochemical, Human. The settings on record: single concentration of 100 μM, in the presence of CaM. In a few lines: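 ADP-Glo reaction with CaMK2γ (12 ng), 25 μM ATP and Autocamtide-2 substrate, carried out with CaM present. Test compound is at a single 100 μM from DMSO; incubation 60 min at room temperature. Luminescent readout gives percent enzyme activity relative to the reaction without compound. Run three times with at least two replicates per experiment; mean ± SEM.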

death-associate protein kinase 1 (DAPK1), sequence (P53355 1-363): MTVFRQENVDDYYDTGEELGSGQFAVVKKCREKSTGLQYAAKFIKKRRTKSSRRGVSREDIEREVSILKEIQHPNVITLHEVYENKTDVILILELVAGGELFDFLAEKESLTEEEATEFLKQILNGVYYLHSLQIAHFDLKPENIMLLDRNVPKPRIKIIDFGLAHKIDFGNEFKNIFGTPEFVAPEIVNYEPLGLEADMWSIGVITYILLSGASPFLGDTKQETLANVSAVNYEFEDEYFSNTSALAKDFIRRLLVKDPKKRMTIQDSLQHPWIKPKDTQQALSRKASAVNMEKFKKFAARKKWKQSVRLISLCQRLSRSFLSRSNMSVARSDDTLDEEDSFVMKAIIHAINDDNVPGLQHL
His-mHtt and GST-CaM (CaM–mHtt interaction), sequence (P42858 whole entry, one chain of several): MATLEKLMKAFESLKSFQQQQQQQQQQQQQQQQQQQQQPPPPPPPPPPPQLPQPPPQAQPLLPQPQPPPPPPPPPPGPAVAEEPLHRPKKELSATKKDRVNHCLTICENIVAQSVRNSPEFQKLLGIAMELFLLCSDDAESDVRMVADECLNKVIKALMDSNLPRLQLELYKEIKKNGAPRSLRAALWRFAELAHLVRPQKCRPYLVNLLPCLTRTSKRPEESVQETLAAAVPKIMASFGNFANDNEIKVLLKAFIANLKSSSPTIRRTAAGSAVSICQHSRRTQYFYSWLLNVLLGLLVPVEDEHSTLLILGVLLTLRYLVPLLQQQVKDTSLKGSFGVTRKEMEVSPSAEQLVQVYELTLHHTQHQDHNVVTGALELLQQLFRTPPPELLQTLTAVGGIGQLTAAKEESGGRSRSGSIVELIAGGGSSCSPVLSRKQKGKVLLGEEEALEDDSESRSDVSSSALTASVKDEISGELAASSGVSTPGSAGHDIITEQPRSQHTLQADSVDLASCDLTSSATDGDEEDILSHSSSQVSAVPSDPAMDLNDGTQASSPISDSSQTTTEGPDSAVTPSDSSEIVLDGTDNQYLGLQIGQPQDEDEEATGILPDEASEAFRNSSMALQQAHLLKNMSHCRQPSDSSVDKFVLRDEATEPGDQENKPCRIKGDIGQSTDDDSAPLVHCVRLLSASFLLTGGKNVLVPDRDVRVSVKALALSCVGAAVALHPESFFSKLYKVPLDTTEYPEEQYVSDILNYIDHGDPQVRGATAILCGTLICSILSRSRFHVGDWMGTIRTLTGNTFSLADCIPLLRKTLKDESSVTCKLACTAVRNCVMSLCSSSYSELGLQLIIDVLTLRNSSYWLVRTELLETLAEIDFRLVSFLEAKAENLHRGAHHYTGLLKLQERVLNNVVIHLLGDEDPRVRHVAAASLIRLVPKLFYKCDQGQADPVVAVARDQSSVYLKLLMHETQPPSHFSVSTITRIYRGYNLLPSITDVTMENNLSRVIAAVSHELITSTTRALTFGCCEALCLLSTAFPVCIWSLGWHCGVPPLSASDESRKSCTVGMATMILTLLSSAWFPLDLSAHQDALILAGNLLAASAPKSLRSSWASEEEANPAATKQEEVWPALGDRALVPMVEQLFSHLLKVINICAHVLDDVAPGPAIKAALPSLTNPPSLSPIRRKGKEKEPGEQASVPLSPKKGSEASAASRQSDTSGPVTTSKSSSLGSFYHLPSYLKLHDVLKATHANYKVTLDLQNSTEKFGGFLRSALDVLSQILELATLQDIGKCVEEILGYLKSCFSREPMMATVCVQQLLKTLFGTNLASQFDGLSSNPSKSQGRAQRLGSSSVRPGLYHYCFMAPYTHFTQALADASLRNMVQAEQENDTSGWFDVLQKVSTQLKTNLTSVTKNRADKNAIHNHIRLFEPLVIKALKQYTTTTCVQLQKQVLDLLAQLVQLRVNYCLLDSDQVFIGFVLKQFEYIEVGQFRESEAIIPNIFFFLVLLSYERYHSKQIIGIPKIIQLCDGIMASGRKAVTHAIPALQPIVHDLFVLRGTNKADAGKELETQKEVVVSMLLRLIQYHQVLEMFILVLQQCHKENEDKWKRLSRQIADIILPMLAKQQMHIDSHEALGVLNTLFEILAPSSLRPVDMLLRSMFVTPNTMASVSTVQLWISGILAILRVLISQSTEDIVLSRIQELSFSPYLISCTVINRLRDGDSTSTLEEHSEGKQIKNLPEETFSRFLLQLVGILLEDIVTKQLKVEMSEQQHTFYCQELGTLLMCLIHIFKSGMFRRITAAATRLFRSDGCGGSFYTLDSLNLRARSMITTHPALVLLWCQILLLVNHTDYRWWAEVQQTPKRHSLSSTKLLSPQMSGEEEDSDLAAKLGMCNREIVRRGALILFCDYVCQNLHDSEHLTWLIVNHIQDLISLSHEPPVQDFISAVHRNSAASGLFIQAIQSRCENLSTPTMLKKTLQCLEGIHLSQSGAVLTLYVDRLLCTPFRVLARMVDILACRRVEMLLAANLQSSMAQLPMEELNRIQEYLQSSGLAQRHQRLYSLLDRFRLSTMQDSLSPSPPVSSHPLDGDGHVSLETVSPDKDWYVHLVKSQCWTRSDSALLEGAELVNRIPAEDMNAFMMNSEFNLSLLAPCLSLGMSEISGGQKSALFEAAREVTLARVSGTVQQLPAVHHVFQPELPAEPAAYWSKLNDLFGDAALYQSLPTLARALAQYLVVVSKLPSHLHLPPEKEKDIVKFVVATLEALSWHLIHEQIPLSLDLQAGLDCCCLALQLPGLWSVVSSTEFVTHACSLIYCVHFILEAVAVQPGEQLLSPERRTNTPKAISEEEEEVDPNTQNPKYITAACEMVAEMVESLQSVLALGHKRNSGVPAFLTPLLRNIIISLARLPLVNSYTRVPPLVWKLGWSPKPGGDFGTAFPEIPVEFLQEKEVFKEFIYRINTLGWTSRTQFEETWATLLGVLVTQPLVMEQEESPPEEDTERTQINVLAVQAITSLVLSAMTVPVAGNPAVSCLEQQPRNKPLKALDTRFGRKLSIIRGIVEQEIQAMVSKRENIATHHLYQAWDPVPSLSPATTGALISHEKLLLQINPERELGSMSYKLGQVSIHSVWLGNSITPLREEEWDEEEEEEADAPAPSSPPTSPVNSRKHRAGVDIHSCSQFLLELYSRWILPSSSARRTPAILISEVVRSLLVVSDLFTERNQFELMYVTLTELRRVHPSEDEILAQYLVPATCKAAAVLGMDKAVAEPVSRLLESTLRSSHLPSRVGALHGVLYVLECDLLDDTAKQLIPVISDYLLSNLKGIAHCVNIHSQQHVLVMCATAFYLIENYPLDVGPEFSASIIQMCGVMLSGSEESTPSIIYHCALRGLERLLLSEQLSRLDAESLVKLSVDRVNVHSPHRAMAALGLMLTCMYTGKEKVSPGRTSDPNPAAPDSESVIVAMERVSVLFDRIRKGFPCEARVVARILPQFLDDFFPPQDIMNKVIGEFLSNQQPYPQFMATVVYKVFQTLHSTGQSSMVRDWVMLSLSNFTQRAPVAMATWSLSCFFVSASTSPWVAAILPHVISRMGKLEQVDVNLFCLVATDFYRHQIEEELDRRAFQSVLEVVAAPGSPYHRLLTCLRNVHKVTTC

In the case of `CC(C)C[C@@H](C(=O)NCc1ccc(Cl)c(Cl)c1)N1CCC(=O)c2ccccc2S1(=O)=O` [Compound 11a, (S) -N-(3,4-Dichlorobenzyl)-2-(1,1-dioxido-5-oxo-4,5-dihydrobenzo[f][1,2]thiazepin-2(3H)-yl)-4-methylpentanamide], in data set [1], the IC50 (as a rule, the point on the concentration scale where inhibition reaches its midpoint) came out at 2.14 µM. In the data set with SH-SY5Y cells, the “Cytotoxicity (SH-SY5Y cells, 24 h)” value is 39.8 µM.

Consider `C=C1CCN([C@@H](CC(C)C)C(=O)NCC2CCCCC2)S(=O)(=O)c2ccccc21` [Compound 9g, (S)-N-(Cyclohexylmethyl)-4-methyl-2-(5-methylene-1,1-dioxido-4,5-dihydrobenzo[f][1,2]thiazepin-2(3H)-yl) pentanamide], for which the IC50 in data set [1] amounted to 16.6 µM. Besides, the “Cytotoxicity (SH-SY5Y cells, 24 h)” value with SH-SY5Y cells is 101 ± 5 µM.

With `CC(C)C[C@@H](C(=O)NCc1ccc(Cl)cc1)N1CCC(=O)c2ccccc2S1(=O)=O` [Compound 11c, (S)-N-(4-Chlorobenzyl)-2-(1,1-dioxido-5-oxo-4,5-dihydrobenzo[f][1,2]thiazepin-2(3H)-yl)-4-methylpentanamide], in data set [1], the half-inhibitory concentration (IC50) was determined as 11.2 µM. In addition, in the data set on SH-SY5Y cells, the “Cytotoxicity (SH-SY5Y cells, 24 h)” value turned out to be 41.4 µM.

Take `C=C1CCN([C@@H](CC(C)C)C(=O)NCc2ccc(Cl)cc2)S(=O)(=O)c2ccccc21` [Compound 9c, (S)-N-(4-Chlorobenzyl)-4-methyl-2-(5-methylene-1,1-dioxido-4,5-dihydrobenzo[f][1,2]thiazepin-2(3H)-yl) pentanamide]: the IC50 in data set [1] is 2.8 µM. Also, in the data set on SH-SY5Y cells, the “Cytotoxicity (SH-SY5Y cells, 24 h)” value turned out to be 94 ± 3 µM and the “Cytotoxicity as stated in text” value was “ca. 90 pM”. Also, the “Inhibition of DAPK1 enzyme activity (in words)” value in data set [2] is “did not significantly inhibit”. The “Inhibition of CaMK2γ enzyme activity (in words)” value in data set [3] is recorded as “did not significantly inhibit”.

Turning to `C=C1CCN([C@@H](CC(C)C)C(=O)NCc2ccccc2)S(=O)(=O)c2ccccc21` [Compound 9b], the IC50 in data set [1] amounted to 12.4 µM. The “Cytotoxicity (SH-SY5Y cells, 24 h)” value in the data set on SH-SY5Y cells is over 300 µM.

As to `C=C1CCN([C@H](CC(C)C)C(=O)NCc2ccc(OC)cc2)S(=O)(=O)c2ccccc21` [Compound 10f, (R)-N-(4-Methoxybenzyl)-4-methyl-2-(5-methylene-1,1-dioxido-4,5-dihydrobenzo[f][1,2]thiazepin-2(3H)-yl) pentanamide], in data set [1], the “Disruption of mHtt-CaM PPI (in words)” value was “lost all mHtt-CaM disruption activity” and the IC50 was over 300 µM. Further, the “Cytotoxicity (SH-SY5Y cells, 24 h)” value in the data set on SH-SY5Y cells was over 300 µM.

Take `Cc1ccc(CNC(=O)[C@H](CC(C)C)N2CCC(=O)c3ccccc3S2(=O)=O)cc1` [Compound 11e, (S)-2-(1,1-Dioxido-5-oxo-4,5-dihydrobenzo[f][1,2]thiazepin-2(3H)-yl)-4-methyl-N-(4-methylbenzyl)pentanamide]: the IC50 in data set [1] is 24.5 µM. In addition, the “Cytotoxicity (SH-SY5Y cells, 24 h)” value in the data set on SH-SY5Y cells is 43.4 µM.

Take `C=C1CCN([C@H](CC(C)C)C(=O)NCc2ccc(Cl)c(C(F)(F)F)c2)S(=O)(=O)c2ccccc21` [Compound 10d, (R)-N-(4-Chloro-3-(trifluoromethyl)benzyl)-4-methyl-2-(5-methylene-1,1-dioxido-4,5-dihydrobenzo[f][1,2]thiazepin-2 (3H)-yl)pentanamide]: in data set [1], the half-inhibitory concentration (IC50) turned out to be 1.8 µM. Also, the “Cytotoxicity (SH-SY5Y cells, 24 h)” value in the data set on SH-SY5Y cells is over 300 µM.

`C=C1CCN([C@H](CC(C)C)C(=O)NCCc2ccc(Cl)c(Cl)c2)S(=O)(=O)c2ccccc21` [Compound 10h]: the IC50 in data set [1] was found to be 0.5 µM. Also, the “Cytotoxicity (SH-SY5Y cells, 24 h)” value with SH-SY5Y cells was over 300 µM. Also, the “Inhibition of DAPK1 enzyme activity (in words)” value in data set [2] is listed as “did not significantly inhibit”. The “Inhibition of CaMK2γ enzyme activity (in words)” value in data set [3] is listed as “did not significantly inhibit”.

With `C=C1CCN([C@H](CC(C)C)C(=O)NCc2ccc(Cl)cc2)S(=O)(=O)c2ccccc21` [Compound 10c, (R)-N-(4-Chlorobenzyl)-4-methyl-2-(5-methylene-1,1-dioxido-4,5-dihydrobenzo[f][1,2]thiazepin-2(3H)-yl) pentanamide], the IC50 in data set [1] was 3 µM. Moreover, in the data set on SH-SY5Y cells, the “Cytotoxicity (SH-SY5Y cells, 24 h)” value was 86 ± 9 µM and the “Cytotoxicity as stated in text” value was “ca. 90 pM”. The “Inhibition of DAPK1 enzyme activity (in words)” value in data set [2] is “did not significantly inhibit”. The “Inhibition of CaMK2γ enzyme activity (in words)” value in data set [3] is listed as “did not significantly inhibit”.

Turning to `C=C1CCN([C@@H](CC(C)C)C(=O)NCc2ccc(OC)cc2)S(=O)(=O)c2ccccc21` [Compound 9f, (S)-N-(4-Methoxybenzyl)-4-methyl-2-(5-methylene-1,1-dioxido-4,5-dihydrobenzo[f][1,2]thiazepin-2(3H)-yl) pentanamide], in data set [1], the “Disruption of mHtt-CaM PPI (in words)” value is reported as “lost all mHtt-CaM disruption activity” and the IC50 was over 300 µM. In addition, the “Cytotoxicity (SH-SY5Y cells, 24 h)” value with SH-SY5Y cells was over 300 µM.

As to `C=C1CCN([C@H](CC(C)C)C(=O)NCc2ccc(Cl)c(Cl)c2)S(=O)(=O)c2ccccc21` [Compound 10a, (R)-N-(3,4-Dichlorobenzyl)-4-methyl-2-(5-methylene-1,1-dioxido-4,5-dihydrobenzo[f][1,2]thiazepin-2(3H)-yl) pentanamide], the IC50 in data set [1] came to 0.98 µM. In addition, the “Cytotoxicity (SH-SY5Y cells, 24 h)” value in the data set on SH-SY5Y cells was over 300 µM.

In the case of `C=C1CCN([C@H](CC(C)C)C(=O)NCc2ccc(C)cc2)S(=O)(=O)c2ccccc21` [Compound 10e, (R)-4-Methyl-N-(4-methylbenzyl)-2-(5-methylene-1,1-dioxido-4,5-dihydrobenzo[f][1,2]thiazepin-2(3H)-yl) pentanamide], in data set [1], the IC50 was 15.1 µM. Further, the “Cytotoxicity (SH-SY5Y cells, 24 h)” value in the data set on SH-SY5Y cells stood at 64 ± 2.5 µM.

Turning to `C=C1CCN([C@H](CC(C)C)C(=O)NCc2ccccc2)S(=O)(=O)c2ccccc21` [Compound 10b, (R)-N-Benzyl-4-methyl-2-(5-methylene-1,1-dioxido-4,5-dihydrobenzo[f][1,2]thiazepin-2(3H)-yl)pentanamide], the IC50 in data set [1] was determined as 12.7 µM. The “Cytotoxicity (SH-SY5Y cells, 24 h)” value with SH-SY5Y cells stood at 87 ± 2 µM.

For the molecule `CC(C)C[C@@H](C(=O)NCc1ccc(Cl)c(C(F)(F)F)c1)N1CCC(=O)c2ccccc2S1(=O)=O` [Compound 11d, (S)-N-(4-Chloro-3-(trifluoromethyl)benzyl)-2-(1,1-dioxido-5-oxo-4,5-dihydrobenzo[f][1,2]thiazepin-2(3H)-yl)-4-methylpentanamide], in data set [1], the IC50 is 2.03 µM. Further, the “Cytotoxicity (SH-SY5Y cells, 24 h)” value in the data set with SH-SY5Y cells was found to be 44.2 µM.

For `CC(C)C[C@@H](C(=O)NCC1CCCCC1)N1CCC(=O)c2ccccc2S1(=O)=O` [Compound 11g, (S)-W-(Cyclohexylmethyl)-2-(1,1-dioxido-5-oxo-4,5-dihydrobenzo[f][1,2]thiazepin-2(3H)-yl)-4-methylpentanamide], the IC50 in data set [1] turned out to be 31 µM. For the same molecule, the “Cytotoxicity (SH-SY5Y cells, 24 h)” value in the data set with SH-SY5Y cells was 40.1 µM.

Regarding `CC(C)C[C@@H](C(=O)NCc1ccccc1)N1CCC(=O)c2ccccc2S1(=O)=O` [Compound 11b, (S)-N-Benzyl-2-(1,1-dioxido-5-oxo-4,5-dihydrobenzo[f][1,2]thiazepin-2(3H)-yl)-4-methylpentanamide], the IC50 in data set [1] was 14.6 µM. In addition, the “Cytotoxicity (SH-SY5Y cells, 24 h)” value in the data set with SH-SY5Y cells is 43.8 µM.

As to `C=C1CCN([C@@H](CC(C)C)C(=O)NCc2ccc(C)cc2)S(=O)(=O)c2ccccc21` [Compound 9e, (S)-4-Methyl-N-(4-methylbenzyl)-2-(5-methylene-1,1-dioxido-4,5-dihydrobenzo[f][1,2]thiazepin-2(3H)-yl) pentanamide], the half-inhibitory concentration (IC50) in data set [1] is 15 µM. Also, the “Cytotoxicity (SH-SY5Y cells, 24 h)” value in the data set on SH-SY5Y cells amounted to 102 ± 7 µM.

On to `C=C1CCN([C@H](CC(C)C)C(=O)NCC2CCCCC2)S(=O)(=O)c2ccccc21` [Compound 10g, (R)-N-(Cyclohexylmethyl)-4-methyl-2-(5-methylene-1,1-dioxido-4,5-dihydrobenzo[f][1,2]thiazepin-2(3H)-yl) pentanamide], for which the IC50 in data set [1] stood at 12.2 µM. In the data set with SH-SY5Y cells, the “Cytotoxicity (SH-SY5Y cells, 24 h)” value turned out to be 99 ± 4 µM.

With `C=C1CCN([C@@H](CC(C)C)C(=O)NCc2ccc(Cl)c(Cl)c2)S(=O)(=O)c2ccccc21` [Compound 9a], in data set [1], the “Disruption of mHtt-CaM PPI (in words)” value is given as “retained activity” and the IC50 was 1.03 µM. In the data set with SH-SY5Y cells, the “Toxicity to SH-SY5Y cells (in words)” value was “no measurable toxicity” and the “Cytotoxicity (SH-SY5Y cells, 24 h)” value was over 300 µM.

As for `COc1ccc(CNC(=O)[C@H](CC(C)C)N2CCC(=O)c3ccccc3S2(=O)=O)cc1` [Compound 11f, (S)-2-(1,1-Dioxido-5-oxo-4,5-dihydrobenzo[f][1,2]thiazepin-2(3H)-yl)-N-(4-methoxybenzyl)-4-methylpentanamide], in data set [1], the “Disruption of mHtt-CaM PPI (in words)” value is listed as “retained marginal activity” and the concentration for half-maximal inhibition (IC50) was found to be 52.6 µM. Besides, the “Cytotoxicity (SH-SY5Y cells, 24 h)” value in the data set with SH-SY5Y cells amounted to 44.6 µM.

Consider `CC(C)C[C@@H](C(=O)NCCc1ccc(Cl)c(Cl)c1)N1CCC(=O)c2ccccc2S1(=O)=O` [Compound 11h, (S)-N-(3,4-Dichlorophenethyl)-2-(1,1-dioxido-5-oxo-4,5-dihydrobenzo[f][1,2]thiazepin-2(3H)-yl)-4-methylpentanamide], for which the IC50 in data set [1] was 0.97 µM. In addition, the “Cytotoxicity (SH-SY5Y cells, 24 h)” value with SH-SY5Y cells turned out to be 32.3 µM.
